Results from ChEMBL document CHEMBL5705891, “Small-molecule kinase inhibitors provide insight into Mps1 cell cycle function” (Nat Chem Biol, 2010).
Values belong to the molecule of their own block, whether it stands above or below them. The source made the active and inactive calls. The calls are words filed in the database; no cut-off is given here.

Columns and labels:
UTRM10 [1] = test: Reversal of Paclitaxel-induced mitotic arrest in UTRM10 cells (unknown origin) by immunoblot analysis; type: functional, cell-based
[2] = target: Receptor-type tyrosine-protein kinase FLT3 (Homo sapiens) (UniProt P36888); test: Inhibition of FLT3 (unknown origin) assessed as residual enzyme activity at 10 uM by Ambit kinase binding assay relative to control
U2OS [3] = test: Reversal of nocodazole-induced mitotic arrest in human U2OS cells assessed as decrease in cyclin B level at 10 uM incubated for 4 hrs in presence of MG132 by immunoblot analysis; type: functional, cell-based
U2OS [4] = test: Reversal of s-trityl cysteine-induced mitotic arrest in human U2OS cells assessed as Ser10 phosphorylated Histone H3-positive 4c population at 5 uM incubated for 16 hrs by flow cytometry (reference value: 50 %); type: functional
[5] = target: Serine/threonine-protein kinase 33 (Homo sapiens, UniProt Q9BYT3); test: Binding affinity to STK33 (unknown origin) assessed as dissociation constant by Ambit kinase binding assay
[6] = target: Cyclin-G-associated kinase (Homo sapiens, UniProt O14976); test: Binding affinity to GAK (unknown origin) assessed as dissociation constant by Ambit kinase binding assay
[7] = target: Protein-tyrosine kinase 2-beta (Homo sapiens, UniProt Q14289); test: Inhibition of PTK2B (unknown origin) assessed as residual enzyme activity at 10 uM by Ambit kinase binding assay relative to control
[8] = target: Serine/threonine-protein kinase PLK4 (Homo sapiens, UniProt O00444); test: Binding affinity to PLK4 (unknown origin) assessed as dissociation constant by Ambit kinase binding assay
[9] = target: T1, Cyclin-G-associated kinase (Homo sapiens) (UniProt O14976); test: Inhibition of GAK (unknown origin) assessed as residual enzyme activity at 10 uM by Ambit kinase binding assay relative to control
T1 sequence (whole entry): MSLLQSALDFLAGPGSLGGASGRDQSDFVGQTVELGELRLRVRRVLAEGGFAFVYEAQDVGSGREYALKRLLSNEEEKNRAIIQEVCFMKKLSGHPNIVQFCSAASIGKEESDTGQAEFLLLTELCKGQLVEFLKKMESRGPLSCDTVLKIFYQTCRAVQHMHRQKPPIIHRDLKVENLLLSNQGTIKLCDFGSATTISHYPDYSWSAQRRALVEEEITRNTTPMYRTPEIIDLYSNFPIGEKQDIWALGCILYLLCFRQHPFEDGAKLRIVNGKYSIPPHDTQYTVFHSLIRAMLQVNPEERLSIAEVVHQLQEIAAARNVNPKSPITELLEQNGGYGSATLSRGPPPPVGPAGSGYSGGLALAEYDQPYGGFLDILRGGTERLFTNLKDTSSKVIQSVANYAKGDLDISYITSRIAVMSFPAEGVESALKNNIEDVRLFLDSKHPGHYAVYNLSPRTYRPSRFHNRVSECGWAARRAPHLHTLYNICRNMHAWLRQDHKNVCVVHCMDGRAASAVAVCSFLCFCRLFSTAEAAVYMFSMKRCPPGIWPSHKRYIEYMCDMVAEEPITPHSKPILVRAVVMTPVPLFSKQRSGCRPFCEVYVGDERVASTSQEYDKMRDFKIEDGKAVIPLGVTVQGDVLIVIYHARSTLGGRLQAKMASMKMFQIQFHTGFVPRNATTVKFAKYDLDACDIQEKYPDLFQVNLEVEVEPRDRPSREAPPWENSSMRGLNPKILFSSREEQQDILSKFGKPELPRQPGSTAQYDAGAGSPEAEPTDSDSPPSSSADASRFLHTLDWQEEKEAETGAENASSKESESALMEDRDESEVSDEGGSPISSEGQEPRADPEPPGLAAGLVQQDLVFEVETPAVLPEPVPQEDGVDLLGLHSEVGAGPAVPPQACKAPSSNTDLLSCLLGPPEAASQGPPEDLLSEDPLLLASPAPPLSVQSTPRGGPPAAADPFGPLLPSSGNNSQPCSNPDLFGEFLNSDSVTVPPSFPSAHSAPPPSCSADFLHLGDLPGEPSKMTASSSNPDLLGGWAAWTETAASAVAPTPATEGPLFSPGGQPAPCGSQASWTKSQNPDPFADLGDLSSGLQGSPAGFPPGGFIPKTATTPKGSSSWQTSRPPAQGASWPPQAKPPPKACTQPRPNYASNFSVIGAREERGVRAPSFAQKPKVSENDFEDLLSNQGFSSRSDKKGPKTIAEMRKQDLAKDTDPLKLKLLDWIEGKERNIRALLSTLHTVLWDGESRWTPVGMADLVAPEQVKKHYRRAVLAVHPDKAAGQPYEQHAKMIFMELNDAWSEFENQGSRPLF

UTRM10 [10] = test: Upregulation of phosphorylated histone H3 level in UTRM10 cells (unknown origin) upto 10 uM by immunoblot analysis; type: functional, cell-based
[11] = target: Serine/threonine-protein kinase PLK3 (Homo sapiens, UniProt Q9H4B4); test: Binding affinity to PLK3 (unknown origin) assessed as dissociation constant by Ambit kinase binding assay
[12] = target: Serine/threonine-protein kinase PLK1 (Homo sapiens, UniProt P53350); test: Binding affinity to PLK1 (unknown origin) assessed as dissociation constant by Ambit kinase binding assay
U2OS [13] = test: Reversal of nocodazole-induced mitotic arrest in human U2OS cells assessed as decrease in cyclin B level at 0.3 to 10 uM incubated for 4 hrs by immunoblot analysis; type: functional, cell-based; details: dose 0.3-10 µM
U2OS [14] = test: Reversal of s-trityl cysteine-induced mitotic arrest in human U2OS cells assessed as Ser10 phosphorylated Histone H3-positive 4c population at 10 uM incubated for 16 hrs by flow cytometry (reference value: 50 %); type: functional
[15] = target: T2, Serine/threonine-protein kinase PLK4 (Homo sapiens) (UniProt O00444); test: Induction of Plk4 in human U2OS cells assessed as resolution of metaphase multipolar spindles into bipolar spindles in anaphase in cell populations with extra centrosomes by centrin staining based analysis; details: filed as activator
T2 sequence (whole entry): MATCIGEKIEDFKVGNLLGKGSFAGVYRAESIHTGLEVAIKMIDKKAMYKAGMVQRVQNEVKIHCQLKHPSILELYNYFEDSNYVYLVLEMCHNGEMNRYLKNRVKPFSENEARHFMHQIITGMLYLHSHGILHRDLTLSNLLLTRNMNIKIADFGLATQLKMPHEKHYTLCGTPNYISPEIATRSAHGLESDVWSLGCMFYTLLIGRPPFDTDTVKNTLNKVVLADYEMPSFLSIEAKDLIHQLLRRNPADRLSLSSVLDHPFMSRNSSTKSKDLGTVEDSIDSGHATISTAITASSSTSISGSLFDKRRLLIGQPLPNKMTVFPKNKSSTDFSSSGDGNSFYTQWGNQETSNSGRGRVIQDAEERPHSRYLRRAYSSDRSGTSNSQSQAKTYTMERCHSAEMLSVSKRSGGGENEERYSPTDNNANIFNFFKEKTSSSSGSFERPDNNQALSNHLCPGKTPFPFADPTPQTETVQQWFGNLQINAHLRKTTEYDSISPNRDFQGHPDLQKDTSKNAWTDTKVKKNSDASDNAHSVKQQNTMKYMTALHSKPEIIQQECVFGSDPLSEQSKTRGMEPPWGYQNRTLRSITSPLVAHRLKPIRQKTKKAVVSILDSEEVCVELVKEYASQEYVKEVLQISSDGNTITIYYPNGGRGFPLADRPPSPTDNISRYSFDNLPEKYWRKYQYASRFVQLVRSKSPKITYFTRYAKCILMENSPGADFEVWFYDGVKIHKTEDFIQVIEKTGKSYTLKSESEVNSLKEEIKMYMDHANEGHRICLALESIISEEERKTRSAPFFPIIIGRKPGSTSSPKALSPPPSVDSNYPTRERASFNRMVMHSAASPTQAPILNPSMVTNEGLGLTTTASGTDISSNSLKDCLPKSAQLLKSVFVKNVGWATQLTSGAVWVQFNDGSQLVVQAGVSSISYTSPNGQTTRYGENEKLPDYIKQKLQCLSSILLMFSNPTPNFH
Summary of the method: (§1)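 U2OS cells with doxycycline-inducible Plk4 were induced with doxycycline (2 μg·ml⁻¹) or given DMSO. Metaphase spindles carrying more than 2 centrosomes were counted by centrin staining (~300 spindles), and spindle polarity was followed by centrin/α-tubulin/DNA immunofluorescence.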

[16] = target: T2, Serine/threonine-protein kinase PLK4 (Homo sapiens); test: Induction of Plk4 in human U2OS cells assessed as bipolar cell division of cell populations with extra centrosomes by centrin staining based analysis; details: filed as activator; summary of the method: as §1
[17] = target: T2, Serine/threonine-protein kinase PLK4 (Homo sapiens); test: Induction of Plk4 in human U2OS cells assessed as increase in cell populations with extra centrosomes by centrin staining based analysis relative to control; details: filed as activator; summary of the method: as §1
UTRM10 [18] = test: Effect on thymidine-treated UTRM10 cells (unknown origin) with Mps1-/- incubated for 24 to 72 hrs by immunoblot analysis; type: functional, cell-based; details: time lower 24.0 hrs, time upper […]
U2OS [19] = test: Induction of extra centrosomes in cell populations of thymidine-treated human U2OS cells expressing H2B-GFP and Plk4 overexpression assessed as fold delay in anaphase onset measured for 30 mins by time lapse imaging analysis relative to control; type: functional; details: 0.5 h
Summary of the method: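 Doxycycline-inducible Plk4 U2OS cells expressing H2B-GFP were blocked with thymidine for 18 hrs and released into doxycycline (2 μg·ml⁻¹) for 10 hrs. A second 18-hr thymidine block followed, then release for 6 hrs before 5 μM inhibitor, with or without Plk4 induction. Cells were imaged by time-lapse at 37°C, 5% CO₂, timed from NEBD, and bipolar versus multipolar anaphases were scored. Values are mean ± SD of 3 independent experiments.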

Receptor-type tyrosine-protein kinase FLT3 (Homo sapiens), sequence (P36888 whole entry): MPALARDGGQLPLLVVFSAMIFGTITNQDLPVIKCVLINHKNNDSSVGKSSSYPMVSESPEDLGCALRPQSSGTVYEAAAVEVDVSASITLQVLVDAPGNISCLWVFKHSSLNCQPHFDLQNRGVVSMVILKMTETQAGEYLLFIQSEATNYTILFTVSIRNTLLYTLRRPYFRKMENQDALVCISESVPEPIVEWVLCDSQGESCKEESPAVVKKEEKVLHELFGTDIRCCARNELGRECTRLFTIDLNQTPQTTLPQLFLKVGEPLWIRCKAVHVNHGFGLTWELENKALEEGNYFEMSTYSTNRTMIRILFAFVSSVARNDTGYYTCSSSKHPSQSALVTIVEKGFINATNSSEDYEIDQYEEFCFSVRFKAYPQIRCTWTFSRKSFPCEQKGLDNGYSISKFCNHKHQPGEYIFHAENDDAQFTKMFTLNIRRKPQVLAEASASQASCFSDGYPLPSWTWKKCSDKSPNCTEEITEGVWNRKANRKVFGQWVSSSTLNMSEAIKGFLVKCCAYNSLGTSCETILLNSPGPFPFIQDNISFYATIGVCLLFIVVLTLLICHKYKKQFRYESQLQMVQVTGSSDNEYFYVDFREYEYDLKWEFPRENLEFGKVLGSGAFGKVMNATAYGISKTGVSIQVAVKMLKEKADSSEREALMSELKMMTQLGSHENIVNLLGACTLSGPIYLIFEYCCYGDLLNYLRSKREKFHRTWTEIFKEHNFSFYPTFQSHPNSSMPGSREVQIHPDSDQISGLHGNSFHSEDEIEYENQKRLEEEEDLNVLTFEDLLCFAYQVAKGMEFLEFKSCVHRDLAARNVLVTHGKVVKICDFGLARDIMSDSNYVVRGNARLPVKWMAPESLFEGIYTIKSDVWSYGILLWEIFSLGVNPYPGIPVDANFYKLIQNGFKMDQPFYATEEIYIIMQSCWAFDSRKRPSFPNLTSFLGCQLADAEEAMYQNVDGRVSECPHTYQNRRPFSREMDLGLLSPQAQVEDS
Serine/threonine-protein kinase 33, sequence (Q9BYT3 whole entry): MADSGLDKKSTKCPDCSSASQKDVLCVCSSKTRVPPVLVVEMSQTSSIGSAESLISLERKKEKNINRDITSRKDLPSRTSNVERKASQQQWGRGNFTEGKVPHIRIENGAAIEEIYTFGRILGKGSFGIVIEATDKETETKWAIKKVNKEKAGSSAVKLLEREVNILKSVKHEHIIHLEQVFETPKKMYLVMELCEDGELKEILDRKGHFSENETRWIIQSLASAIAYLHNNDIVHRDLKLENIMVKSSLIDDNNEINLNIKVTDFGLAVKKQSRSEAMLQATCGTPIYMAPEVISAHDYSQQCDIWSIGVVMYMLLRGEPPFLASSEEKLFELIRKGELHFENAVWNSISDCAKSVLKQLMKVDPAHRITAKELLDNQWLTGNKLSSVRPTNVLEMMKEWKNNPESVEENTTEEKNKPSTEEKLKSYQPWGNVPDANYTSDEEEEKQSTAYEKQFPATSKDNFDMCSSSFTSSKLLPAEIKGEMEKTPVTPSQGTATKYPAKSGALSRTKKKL
Protein-tyrosine kinase 2-beta, sequence (Q14289 whole entry, looked up): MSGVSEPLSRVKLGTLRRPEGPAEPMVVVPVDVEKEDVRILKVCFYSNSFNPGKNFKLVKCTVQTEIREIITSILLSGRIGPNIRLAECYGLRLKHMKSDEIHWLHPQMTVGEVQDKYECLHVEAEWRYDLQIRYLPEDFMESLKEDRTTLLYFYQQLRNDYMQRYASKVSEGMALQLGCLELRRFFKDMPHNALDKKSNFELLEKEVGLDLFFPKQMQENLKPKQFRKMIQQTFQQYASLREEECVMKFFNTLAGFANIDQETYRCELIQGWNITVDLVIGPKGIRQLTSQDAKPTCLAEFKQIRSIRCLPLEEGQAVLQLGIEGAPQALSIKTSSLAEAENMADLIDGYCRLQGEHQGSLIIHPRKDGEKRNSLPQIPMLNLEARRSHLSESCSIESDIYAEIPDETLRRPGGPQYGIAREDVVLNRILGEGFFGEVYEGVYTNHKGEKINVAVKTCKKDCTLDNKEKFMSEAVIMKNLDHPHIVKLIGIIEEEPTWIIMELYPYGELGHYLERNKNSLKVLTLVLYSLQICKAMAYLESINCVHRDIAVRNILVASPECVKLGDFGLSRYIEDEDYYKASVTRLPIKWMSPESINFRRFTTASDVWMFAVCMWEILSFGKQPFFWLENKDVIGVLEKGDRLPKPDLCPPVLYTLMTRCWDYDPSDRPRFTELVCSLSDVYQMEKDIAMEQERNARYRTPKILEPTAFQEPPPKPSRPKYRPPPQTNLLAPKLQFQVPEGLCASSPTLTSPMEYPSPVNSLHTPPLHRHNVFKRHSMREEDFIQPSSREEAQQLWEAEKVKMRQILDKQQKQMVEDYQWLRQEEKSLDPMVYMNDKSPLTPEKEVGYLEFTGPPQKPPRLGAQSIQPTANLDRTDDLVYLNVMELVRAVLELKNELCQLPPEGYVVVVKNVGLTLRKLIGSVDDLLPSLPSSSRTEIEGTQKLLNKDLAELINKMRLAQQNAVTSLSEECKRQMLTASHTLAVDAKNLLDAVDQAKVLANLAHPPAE
Serine/threonine-protein kinase PLK1, sequence (P53350 whole entry): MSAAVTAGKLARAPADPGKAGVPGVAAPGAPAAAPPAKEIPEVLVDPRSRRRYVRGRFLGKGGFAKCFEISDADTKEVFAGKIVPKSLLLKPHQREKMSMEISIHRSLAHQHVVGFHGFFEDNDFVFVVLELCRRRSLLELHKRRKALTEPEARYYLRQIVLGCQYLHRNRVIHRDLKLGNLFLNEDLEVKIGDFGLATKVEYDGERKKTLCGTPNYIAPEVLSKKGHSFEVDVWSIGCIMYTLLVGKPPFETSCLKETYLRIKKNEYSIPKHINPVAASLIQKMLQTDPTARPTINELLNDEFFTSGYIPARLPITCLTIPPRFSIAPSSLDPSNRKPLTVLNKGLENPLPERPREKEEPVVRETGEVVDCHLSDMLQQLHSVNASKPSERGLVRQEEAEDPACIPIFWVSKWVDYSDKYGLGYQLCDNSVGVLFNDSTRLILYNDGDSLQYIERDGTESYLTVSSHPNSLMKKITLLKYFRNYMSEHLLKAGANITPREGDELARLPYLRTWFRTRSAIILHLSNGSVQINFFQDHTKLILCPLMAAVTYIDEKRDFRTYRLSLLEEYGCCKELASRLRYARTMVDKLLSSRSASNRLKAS
Serine/threonine-protein kinase PLK3, sequence (Q9H4B4 whole entry): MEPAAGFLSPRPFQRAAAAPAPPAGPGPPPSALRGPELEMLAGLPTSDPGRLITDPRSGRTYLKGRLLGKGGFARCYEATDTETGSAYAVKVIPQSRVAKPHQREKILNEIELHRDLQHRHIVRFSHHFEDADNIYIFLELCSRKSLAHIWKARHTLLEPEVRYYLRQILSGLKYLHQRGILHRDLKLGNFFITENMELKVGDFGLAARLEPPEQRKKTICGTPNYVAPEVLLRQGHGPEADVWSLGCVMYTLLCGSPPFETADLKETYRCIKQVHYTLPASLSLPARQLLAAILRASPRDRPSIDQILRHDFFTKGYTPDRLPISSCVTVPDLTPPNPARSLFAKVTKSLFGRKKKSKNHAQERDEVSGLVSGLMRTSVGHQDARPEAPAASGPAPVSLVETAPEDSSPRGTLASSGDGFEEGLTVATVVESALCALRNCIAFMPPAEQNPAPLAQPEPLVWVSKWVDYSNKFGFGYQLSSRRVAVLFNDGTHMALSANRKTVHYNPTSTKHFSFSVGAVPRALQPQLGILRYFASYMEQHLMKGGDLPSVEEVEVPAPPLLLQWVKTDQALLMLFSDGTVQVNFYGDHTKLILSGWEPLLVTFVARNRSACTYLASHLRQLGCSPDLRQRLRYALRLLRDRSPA

SMILES: Cc1cc(Nc2cc(N3CCN(C)CC3)nc(Sc3ccc(NC(=O)C4CC4)cc3)n2)n[nH]1
Activity (UTRM10 [1]): Active

Activity [2]: 0% | Kd [5]: 5 µM | Kd [6]: 0.14 µM | Activity [7]: 24% | Kd [8]: 3.1 µM | Activity [9]: 2% | Kd [11]: 1.6 µM | Kd [12]: 0.061 µM
SMILES: CCOc1cc(N2CCC(O)CC2)ccc1Nc1ncc2c(n1)N(C1CCCC1)CCC(=O)N2C
Activity (U2OS [3]): inactive | Activity (U2OS [4]): 14% | Activity (UTRM10 [10]): Active | Activity (U2OS [13]): Active | Activity (U2OS [14]): 4%

Activity [15]: Active | Activity [16]: Active | Activity [17]: 80%
SMILES: C[C@H]1c2cccc(O)c2C(=O)C2=C(O)[C@]3(O)C(=O)C(C(N)=O)=C(O)[C@@H](N(C)C)[C@@H]3[C@@H](O)[C@@H]21 [DOXYCYCLINE ANHYDROUS]
Activity (UTRM10 [18]): inactive | fold change (FC) (U2OS [19]): 2
